Columns and labels:
[1] = Cell cycle arrest in human TY82 cells assessed as accumulation at G1 phase at 1 uM after 24 hrs by DAPI staining based assay (reference value: 73%); type: functional
[2] = target: Bromodomain testis-specific protein (Homo sapiens) (UniProt Q58F21); test: Inhibition of human partial length BRDT BD1 (N21 to E137 residues) expressed in bacterial expression system assessed as residual activity at 500 nM relative to control by BROMOscan assay
[3] = Cell cycle arrest in human TY82 cells assessed as accumulation at G1 phase at 10 uM after 24 hrs by DAPI staining based assay (reference value: 73%); type: functional
[4] = target: Transcription initiation factor TFIID subunit 1-like (Homo sapiens) (UniProt Q8IZX4); test: Inhibition of human partial length TAF1L BD2 (Q1523 to D1654 residues) expressed in bacterial expression system assessed as residual activity at 500 nM relative to control by BROMOscan assay
[5] = target: ATPase family AAA domain-containing protein 2B (Homo sapiens) (UniProt Q9ULI0); test: Inhibition of human partial length ATAD2B (Q955 to R1082 residues) expressed in bacterial expression system assessed as residual activity at 500 nM relative to control by BROMOscan assay
[6] = target: T1, Bromodomain-containing protein 4 (Homo sapiens, UniProt O60885); test: Inhibition of human partial length BRD4 BD1 (N44 to E168 residues) expressed in bacterial expression system assessed as residual activity at 500 nM relative to control by BROMOscan assay
[7] = AUCt in rat at 20 mg/kg, po; type: ADME, organism-based; conditions: in vivo
Summary of the method: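 Rat pharmacokinetics with single dosing, either intravenous at 2 mg/kg or oral at 5 or 20 mg/kg. AUC is reported both to the last time point (AUCt) and extrapolated to infinity, in ug.hr/mL.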

[8] = target: T1, Bromodomain-containing protein 4; test: Inhibition of human partial length BRD4 BD2 (K333 to E460 residues) expressed in bacterial expression system assessed as residual activity at 500 nM relative to control by BROMOscan assay
[9] = target: SWI/SNF-related matrix-associated actin-dependent regulator of chromatin subfamily A member 4 (Homo sapiens) (UniProt P51532); test: Inhibition of human partial length SMARCA4 (A1448 to S1575 residues) expressed in bacterial expression system assessed as residual activity at 500 nM relative to control by BROMOscan assay
[10] = target: ATPase family AAA domain-containing protein 2 (Homo sapiens) (UniProt Q6PL18); test: Inhibition of human partial length ATAD2A (Q981 to R1108 residues) expressed in bacterial expression system assessed as residual activity at 500 nM relative to control by BROMOscan assay
[11] = target: Histone acetyltransferase KAT2A (Homo sapiens) (UniProt Q92830); test: Inhibition of human partial length GCN5L2 (E726 to K837 residues) expressed in bacterial expression system assessed as residual activity at 500 nM relative to control by BROMOscan assay
[12] = Cell cycle arrest in human TY82 cells assessed as accumulation at sub-G1 phase at 10 uM after 24 hrs by DAPI staining based assay (reference value: 6%); type: functional
[13] = Cell cycle arrest in human TY82 cells assessed as accumulation at sub-G1 phase at 1 uM after 24 hrs by DAPI staining based assay (reference value: 6%); type: functional
[14] = Cell cycle arrest in human TY82 cells assessed as accumulation at G2/M phase at 10 uM after 24 hrs by DAPI staining based assay (reference value: 9%); type: functional
[15] = target: Histone acetyltransferase p300 (Homo sapiens) (UniProt Q09472); test: Inhibition of human partial length EP300 (A1040 to G1161 residues) expressed in bacterial expression system assessed as residual activity at 500 nM relative to control by BROMOscan assay
[16] = target: Histone acetyltransferase KAT2B (Homo sapiens) (UniProt Q92831); test: Inhibition of human partial length PCAF (G715 to D831 residues) expressed in bacterial expression system assessed as residual activity at 500 nM relative to control by BROMOscan assay
[17] = Stability in human liver microsomes assessed as parent compound remaining after 30 mins; type: ADME, microsome; conditions: read-out: Stability
Summary of the method: (§1)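 Incubated in vitro with mouse, rat or human liver microsomes for 30 minutes. Result expressed as percent of parent compound remaining.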

[18] = target: T1, Bromodomain-containing protein 4; test: Binding affinity to BRD4 BD2 (unknown origin)
[19] = target: Bromodomain-containing protein 7 (Homo sapiens) (UniProt Q9NPI1); test: Inhibition of human partial length BRD7 (L125 to R254 residues) expressed in mammalian expression system assessed as residual activity at 500 nM relative to control by BROMOscan assay
Rattus norvegicus [20] = test: Tmax in rat at 20 mg/kg, po; type: ADME, organism-based; conditions: in vivo
Summary of the method: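 Rat pharmacokinetics after a single intravenous dose of 2 mg/kg or oral doses of 5 mg/kg and 20 mg/kg. Reported parameters are Tmax, Cmax, T1/2, AUCt, AUC∞, CL, Vss and F(%). CL, Vss and F come from the intravenous/oral 2 and 5 mg/kg arms.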

[21] = target: Nucleosome-remodeling factor subunit BPTF (Homo sapiens) (UniProt Q12830); test: Inhibition of human partial length FALZ (S2791 to H2911 residues) expressed in bacterial expression system assessed as residual activity at 500 nM relative to control by BROMOscan assay
[22] = target: Bromodomain-containing protein 2 (Homo sapiens) (UniProt P25440); test: Inhibition of human partial length BRD2 BD1 (K71 to N194 residues) expressed in bacterial expression system assessed as residual activity at 500 nM relative to control by BROMOscan assay
[23] = target: T1, Bromodomain-containing protein 4; test: Inhibition of BRD4 BD1-BD2 (unknown origin) using tetraacetylated histone peptide as substrate after 2 hrs by alphascreen assay
[24] = target: Bromodomain adjacent to zinc finger domain protein 2B (Homo sapiens) (UniProt Q9UIF8); test: Inhibition of human partial length BAZ2B (S2054 to S2168 residues) expressed in bacterial expression system assessed as residual activity at 500 nM relative to control by BROMOscan assay
Rattus norvegicus [25] = test: Half life in rat at 20 mg/kg, po; type: ADME, organism-based; conditions: in vivo
Summary of the method: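 Rat pharmacokinetics with single intravenous (2 mg/kg) or oral (5 or 20 mg/kg) dosing. Terminal half-life is reported in hours.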

[26] = Stability in rat liver microsomes assessed as parent compound remaining after 30 mins; type: ADME, microsome; conditions: read-out: Stability; summary of the method: as §1
[27] = Cell cycle arrest in human TY82 cells assessed as accumulation at S phase at 3 uM after 24 hrs by DAPI staining based assay (reference value: 11%); type: functional
[28] = target: Protein polybromo-1 (Homo sapiens) (UniProt Q86U86); test: Inhibition of human partial length PBRM1 BD5 (S645 to D766 residues) expressed in bacterial expression system assessed as residual activity at 500 nM relative to control by BROMOscan assay

Bromodomain-containing protein 7 (Homo sapiens), sequence (Q9NPI1 whole entry, the tested form may be a part): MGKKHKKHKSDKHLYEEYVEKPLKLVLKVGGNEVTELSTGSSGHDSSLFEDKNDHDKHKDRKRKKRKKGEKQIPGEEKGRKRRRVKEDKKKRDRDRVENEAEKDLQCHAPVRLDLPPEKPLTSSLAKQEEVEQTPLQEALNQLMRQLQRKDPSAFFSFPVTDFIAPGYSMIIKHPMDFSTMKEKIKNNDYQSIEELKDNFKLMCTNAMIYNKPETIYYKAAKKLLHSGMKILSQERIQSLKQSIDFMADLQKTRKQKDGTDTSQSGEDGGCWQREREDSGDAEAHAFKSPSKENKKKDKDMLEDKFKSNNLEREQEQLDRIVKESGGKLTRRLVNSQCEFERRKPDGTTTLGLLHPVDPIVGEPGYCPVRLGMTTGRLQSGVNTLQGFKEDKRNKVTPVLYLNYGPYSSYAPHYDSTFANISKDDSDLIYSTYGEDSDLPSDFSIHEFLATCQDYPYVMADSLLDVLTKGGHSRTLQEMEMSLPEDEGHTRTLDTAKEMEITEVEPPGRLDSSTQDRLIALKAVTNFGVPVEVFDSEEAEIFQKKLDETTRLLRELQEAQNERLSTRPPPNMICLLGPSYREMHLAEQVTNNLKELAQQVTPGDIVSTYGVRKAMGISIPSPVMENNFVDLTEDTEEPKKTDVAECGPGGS
ATPase family AAA domain-containing protein 2 (Homo sapiens), sequence (Q6PL18 whole entry, the tested form may be a part): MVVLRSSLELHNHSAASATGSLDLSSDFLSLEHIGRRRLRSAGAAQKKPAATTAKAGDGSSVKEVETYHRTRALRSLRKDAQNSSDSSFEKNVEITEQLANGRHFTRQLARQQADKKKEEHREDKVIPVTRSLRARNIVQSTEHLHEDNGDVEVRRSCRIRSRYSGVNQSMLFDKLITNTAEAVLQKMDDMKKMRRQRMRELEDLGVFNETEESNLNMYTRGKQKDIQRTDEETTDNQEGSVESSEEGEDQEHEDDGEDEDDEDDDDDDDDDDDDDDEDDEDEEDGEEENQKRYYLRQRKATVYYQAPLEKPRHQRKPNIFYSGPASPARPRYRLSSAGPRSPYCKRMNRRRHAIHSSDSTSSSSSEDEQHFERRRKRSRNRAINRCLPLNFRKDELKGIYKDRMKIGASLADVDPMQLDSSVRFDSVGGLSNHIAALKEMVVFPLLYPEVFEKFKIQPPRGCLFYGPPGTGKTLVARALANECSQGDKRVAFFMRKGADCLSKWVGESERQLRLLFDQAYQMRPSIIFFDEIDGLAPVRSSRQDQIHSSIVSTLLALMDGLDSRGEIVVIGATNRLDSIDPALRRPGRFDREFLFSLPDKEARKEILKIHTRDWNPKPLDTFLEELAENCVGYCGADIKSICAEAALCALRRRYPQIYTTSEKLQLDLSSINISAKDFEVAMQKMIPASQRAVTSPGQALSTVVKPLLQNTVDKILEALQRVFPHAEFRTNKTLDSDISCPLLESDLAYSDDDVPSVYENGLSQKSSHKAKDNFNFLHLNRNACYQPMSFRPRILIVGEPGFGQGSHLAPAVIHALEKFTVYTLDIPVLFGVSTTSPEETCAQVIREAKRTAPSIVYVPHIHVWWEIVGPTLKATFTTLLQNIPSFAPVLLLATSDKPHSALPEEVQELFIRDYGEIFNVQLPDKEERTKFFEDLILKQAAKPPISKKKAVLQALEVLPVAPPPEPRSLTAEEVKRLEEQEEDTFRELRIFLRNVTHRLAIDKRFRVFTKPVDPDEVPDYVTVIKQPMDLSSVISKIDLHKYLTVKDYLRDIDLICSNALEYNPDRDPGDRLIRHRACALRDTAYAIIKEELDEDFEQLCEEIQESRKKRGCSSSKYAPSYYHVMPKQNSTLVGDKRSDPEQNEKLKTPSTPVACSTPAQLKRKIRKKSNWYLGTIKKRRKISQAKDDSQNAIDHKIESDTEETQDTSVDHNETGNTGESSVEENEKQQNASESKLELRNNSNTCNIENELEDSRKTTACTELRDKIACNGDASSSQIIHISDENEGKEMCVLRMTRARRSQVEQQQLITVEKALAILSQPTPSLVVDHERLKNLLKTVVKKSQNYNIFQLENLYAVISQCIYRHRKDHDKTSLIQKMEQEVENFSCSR
Bromodomain-containing protein 2 (Homo sapiens), sequence (P25440 whole entry, looked up, the tested form may be a part): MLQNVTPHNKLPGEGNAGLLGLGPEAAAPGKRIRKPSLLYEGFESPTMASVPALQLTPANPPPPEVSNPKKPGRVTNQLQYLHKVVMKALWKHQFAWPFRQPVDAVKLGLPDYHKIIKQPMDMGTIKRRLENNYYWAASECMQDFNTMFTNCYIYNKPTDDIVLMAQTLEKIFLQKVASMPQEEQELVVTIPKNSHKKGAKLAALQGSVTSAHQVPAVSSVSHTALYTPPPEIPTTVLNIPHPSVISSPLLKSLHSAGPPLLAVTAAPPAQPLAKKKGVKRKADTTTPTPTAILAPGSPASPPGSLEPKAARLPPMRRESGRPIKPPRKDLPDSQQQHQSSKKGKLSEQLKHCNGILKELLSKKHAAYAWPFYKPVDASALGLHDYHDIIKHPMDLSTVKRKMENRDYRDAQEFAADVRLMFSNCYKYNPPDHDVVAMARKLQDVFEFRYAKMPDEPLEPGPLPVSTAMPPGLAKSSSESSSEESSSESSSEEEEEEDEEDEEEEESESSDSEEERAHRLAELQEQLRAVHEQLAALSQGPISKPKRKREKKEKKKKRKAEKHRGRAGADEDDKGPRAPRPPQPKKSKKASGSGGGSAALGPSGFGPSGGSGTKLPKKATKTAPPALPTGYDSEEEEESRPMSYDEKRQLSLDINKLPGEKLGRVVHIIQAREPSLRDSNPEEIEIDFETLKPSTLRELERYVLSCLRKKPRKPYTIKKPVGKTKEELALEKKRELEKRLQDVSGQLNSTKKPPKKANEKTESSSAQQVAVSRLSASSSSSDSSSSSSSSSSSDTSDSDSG
SWI/SNF-related matrix-associated actin-dependent regulator of chromatin subfamily A member 4 (Homo sapiens), sequence (P51532 whole entry, the tested form may be a part): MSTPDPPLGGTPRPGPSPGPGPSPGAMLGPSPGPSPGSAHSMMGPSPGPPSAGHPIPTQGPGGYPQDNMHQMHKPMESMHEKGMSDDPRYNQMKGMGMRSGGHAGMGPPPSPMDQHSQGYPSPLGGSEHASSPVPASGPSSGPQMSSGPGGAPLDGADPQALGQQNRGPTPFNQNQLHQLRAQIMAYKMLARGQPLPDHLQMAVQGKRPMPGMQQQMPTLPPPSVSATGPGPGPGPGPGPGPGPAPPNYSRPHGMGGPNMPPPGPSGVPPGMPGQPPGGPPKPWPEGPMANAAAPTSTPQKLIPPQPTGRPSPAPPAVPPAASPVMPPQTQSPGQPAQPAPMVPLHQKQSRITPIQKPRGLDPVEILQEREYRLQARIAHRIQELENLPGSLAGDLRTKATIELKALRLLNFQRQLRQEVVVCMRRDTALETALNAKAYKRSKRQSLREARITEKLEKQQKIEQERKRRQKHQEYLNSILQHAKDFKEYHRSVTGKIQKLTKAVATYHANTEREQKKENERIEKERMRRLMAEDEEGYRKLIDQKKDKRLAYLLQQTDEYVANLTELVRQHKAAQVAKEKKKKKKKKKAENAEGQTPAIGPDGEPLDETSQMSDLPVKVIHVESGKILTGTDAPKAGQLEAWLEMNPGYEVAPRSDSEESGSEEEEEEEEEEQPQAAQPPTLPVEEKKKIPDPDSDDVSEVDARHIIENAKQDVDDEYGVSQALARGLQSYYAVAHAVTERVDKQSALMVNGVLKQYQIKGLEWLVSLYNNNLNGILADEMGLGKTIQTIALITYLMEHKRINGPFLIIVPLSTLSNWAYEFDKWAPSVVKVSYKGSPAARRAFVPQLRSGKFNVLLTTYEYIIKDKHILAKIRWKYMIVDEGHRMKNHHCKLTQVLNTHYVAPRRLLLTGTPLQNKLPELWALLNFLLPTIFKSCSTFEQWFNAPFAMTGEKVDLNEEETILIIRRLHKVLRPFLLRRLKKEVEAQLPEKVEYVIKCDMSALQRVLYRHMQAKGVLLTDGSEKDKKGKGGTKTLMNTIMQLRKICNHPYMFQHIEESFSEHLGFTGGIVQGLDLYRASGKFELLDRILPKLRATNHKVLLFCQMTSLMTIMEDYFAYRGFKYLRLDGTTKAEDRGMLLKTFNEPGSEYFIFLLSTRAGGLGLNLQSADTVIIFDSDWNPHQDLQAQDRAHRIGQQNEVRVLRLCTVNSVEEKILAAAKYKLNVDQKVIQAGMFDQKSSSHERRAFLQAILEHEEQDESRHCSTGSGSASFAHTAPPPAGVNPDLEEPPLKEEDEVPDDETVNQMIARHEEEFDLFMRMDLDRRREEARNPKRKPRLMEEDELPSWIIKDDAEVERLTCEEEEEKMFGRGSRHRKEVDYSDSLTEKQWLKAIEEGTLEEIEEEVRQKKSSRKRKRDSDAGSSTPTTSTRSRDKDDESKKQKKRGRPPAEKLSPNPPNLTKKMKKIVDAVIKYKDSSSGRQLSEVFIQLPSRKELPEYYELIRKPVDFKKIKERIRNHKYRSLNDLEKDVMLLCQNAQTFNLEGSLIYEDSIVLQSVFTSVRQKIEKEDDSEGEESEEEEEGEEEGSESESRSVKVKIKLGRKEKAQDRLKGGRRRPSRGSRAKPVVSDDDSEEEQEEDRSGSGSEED

Cc1nnc2c(Nc3cccc(CNC(=O)C(C)C)c3)nc3ccccc3n12
Activity [1]: 81% | Activity [2]: 19% | Activity [3]: 88% | Activity [4]: 83% | Activity [5]: 96% | Activity [6]: 17% | AUC(0-t) [7]: 20600 ng·h/mL | Activity [8]: 16% | Activity [9]: 100% | Activity [10]: 100% | Activity [11]: 100% | Activity [12]: 5% | Activity [13]: 5% | Activity [14]: 4% | Activity [15]: 89% | Activity [16]: 91% | remaining at 0.5 h [17]: 92% | Kd [18]: 9 nM | Activity [19]: 80% | Tmax (Rattus norvegicus [20]): 1.3 h | Activity [21]: 90% | Activity [22]: 11% | IC50 [23]: 68 nM | Activity [24]: 93% | t1/2 (Rattus norvegicus [25]): 3 h | remaining at 0.5 h [26]: 5% | Activity [27]: 2% | Activity [28]: 84%

Source: ChEMBL document CHEMBL4043246, “Discovery of novel [1,2,4]triazolo[4,3-a]quinoxaline aminophenyl derivatives as BET inhibitors for cancer treatment” (Bioorg Med Chem Lett, 2017)
